Published values pooled from the literature.
Protocols differ between the studies behind these lines.
Effect on: cell growth or viability

Compound | cell line | test | conditions | IC50
Cc1ccc(S(=O)(=O)n2cc(/C=N/NC(=O)c3ccccc3C)c3ccccc32)cc1 | MCF-10A | MTT | 48 h | > 50 µM
Clc1ccc(-c2cc(CNc3cccc4cccnc34)on2)c(Cl)c1 | K562 | MTS | 72 h | 33 µM
Cc1ncsc1-c1ccc([C@H](C)NC(=O)[C@@H]2C[C@@H](O)CN2C(=O)[C@@H](NC(=O)CN2CCN(c3cc(-c4ccccc4O)nnc3N)CC2)C(C)(C)C)cc1 | VCaP | ATP luminescence | 7 days | 0.0092 µM
COc1cccc2c1C(=O)c1c(O)c3c(c(O)c1C2=O)C[C@@](O)(C(=O)CO)C[C@@H]3O[C@H]1C[C@H](N)[C@H](O)[C@H](C)O1 | MDCK | neutral red | 48 h | 70 µM
CC(C)[C@@H]1NC(=O)[C@H](Cc2c[nH]cn2)NC1=O | NCI-H446 | SRB | – | > 15 µM
Cc1ccc(S(=O)(=O)n2cc(/C=N/NC(=O)c3ccc(C(F)(F)F)cc3)c3ccccc32)cc1 | MCF-10A | MTT | 48 h | > 50 µM
CC(=O)c1ccc2cc(S(=O)(=O)Nc3ccccc3Cl)ccc2c1 | MDCK | neutral red | 48 h | 12.7 µM
Cc1ccc(S(=O)(=O)n2cc(/C=N/NC(=O)c3cc4ccccc4cc3O)c3ccccc32)cc1 | MCF-10A | MTT | 48 h | > 50 µM
CC(C)(C)[C@H](NC(=O)/C=C/c1ccc(OP(=O)(O)O)cc1)C(=O)N1CCC[C@H]1C(=O)N(c1ccccc1)c1ccc(I)cc1 | JHH7 | CCK-8 | – | 3.07 µM
COc1cccc2c1C(=O)c1c(O)c3c(c(O)c1C2=O)C[C@@](O)(C(=O)CO)C[C@@H]3O[C@H]1C[C@H](N)[C@H](O)[C@H](C)O1 | NCI-H446 | – | 96 h | 0.0365 µM
Cc1ccc(S(=O)(=O)n2cc(/C=N/NC(=O)Cc3cc(F)cc(F)c3)c3ccccc32)cc1 | MCF-10A | MTT | 48 h | > 50 µM
COc1ccc2c(c1)C(=O)C(=O)N2CCn1ncc2c(=O)[nH]cnc21 | BALB/3T3 clone A31 | SRB | 72 h | 21.7 µg/mL
O=c1cc(OCc2cc(-c3ccccc3)no2)c2ccccc2o1 | K562 | MTS | 72 h | > 100 µM
Nc1ncnc2c1ncn2CCN1C(=O)C(=O)c2cc(Cl)ccc21 | BALB/3T3 clone A31 | SRB | 72 h | 24.4 µg/mL
N#Cc1ccc(-c2cc(CNc3cccc4cccnc34)on2)cc1 | K562 | MTS | 72 h | 11.1 µM
O=C1C(=O)N(CCn2ncc3c(=O)[nH]cnc32)c2ccccc21 | BALB/3T3 clone A31 | SRB | 72 h | 23.1 µg/mL
CC(=O)c1ccc2cc(S(=O)(=O)Nc3ccccc3C)ccc2c1 | MDCK | neutral red | 48 h | 21.8 µM
Nc1ncnc2c1ncn2CCN1C(=O)C(=O)c2cc(F)ccc21 | BALB/3T3 clone A31 | SRB | 72 h | 47.2 µg/mL
Cc1ccc(S(=O)(=O)n2cc(/C=N/NC(=O)c3ccc(Br)cc3)c3ccccc32)cc1 | MCF-10A | MTT | 48 h | > 50 µM
CCOC(=O)c1c(C)nc2ccc(-c3ccc(F)cc3F)cc2c1O | MCF-10A | MTT | 48 h | ≥ 100 µM
